G6PDH counter: L. mesenteroides G6PDH inhibition counter-screen; Purified L. mesenteroides G6PDH, diaphorase/resazurin coupled fluorescence, 45 min; inhibition, % at 5 µM; hit rate 0.12% among 200,000; AID 1020
Diaphorase inh: counter-screen for diaphorase-based assays: diaphorase inhibitors and chemical oxidizers | diaphorase resazurin-to-resorufin fluorescence, NADH, 16 min; bacterial (C. kluyveri) enzyme, not human | inhibition, % at 20 µM | hit rate 0.69% among 190,000 | AID 1217;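 active means primary screen inhibition at 20 µM above a set limit, cut at about 50% in these data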
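System: Bacterial diaphorase enzyme (C. kluyveri) | Incubation: 16-min room-temperature incubation before reading | Benchmarks: No-NADH positive control and DMSO neutral control | Measured by: Resorufin fluorescence 544/590 nm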
Diaph act CS: activates diaphorase or chemically reduces, flagging diaphorase assay artifacts; activation factor at 20 µM; hit rate 0.005% among 190,000; Diaphorase/resazurin coupled assay, resorufin fluorescence, 16 min; hits give high values; 1 = vehicle wells, 0 = NADH-free wells; AID 1229;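 active means diaphorase activity raised at least twofold by the compound at 20 µM; inactive means activation factor below 2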
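Material: bacterial diaphorase enzyme (C. kluyveri); amount: enzyme 0.07 U/mL final; reagent: NADH substrate 0.114 mM plus resazurin dye 0.1 mM, final; doses: single compound dose of 20 µM, 1% DMSO final; timing: 16 min enzyme reaction, ambient temperature; measured by: fluorescence of resorufin, 544 nm excitation, 590 nm emission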
Lmaj promast: Leishmania major promastigote growth inhibition; Leishmania major promastigotes, resazurin fluorescence viability; inhibition, % at 10 µM; hit rate 9% among 200,000; AID 1063;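 further: promastigotes grown with compound for 44 hours at 28 °C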
WT yeast gro inh: growth inhibition of WT yeast, mitochondrial fusion screen; mitochondrial fusion phenotypic screen, WT strain; inhibition, % at 10 µM; hit rate 2.1% among 190,000; AID 1362; in the data active means inhibition above about 58%; tested in S. cerevisiae
Large screens that a line does not name were inactive. Shown are actives, neighbours in structure and some others; about 11% of the full set was active somewhere. Unless noted, no stated cut-off is given here; in the data, active means inhibition above about 50%; inactive means the rest.

COc1ccc(CCNCC(O)Cn2c3ccccc3c3ccccc32)cc1OC (centres undefined)	Lmaj promast 100
CN(C)CCCN1c2ccccc2CCc2ccccc21	none
CCc1ccc(OCCCC(=O)Nc2ccc(S(N)(=O)=O)cc2)cc1	none
CCOC(=O)c1cnc2c(-c3ccc(Cl)cc3)cnn2c1C	none (no result: Diaphorase inh, Diaph act CS)
CC(NC(=O)Cc1cccs1)c1ccccc1 (centres undefined)	none
O=C(c1cc(-c2ccco2)nc2ccccc12)N1CCN(c2ccc(F)cc2)CC1	Lmaj promast 67
COc1ccc(C)cc1S(=O)(=O)N(CC(=O)Nc1cccc([N+](=O)[O-])c1)c1ccccc1	Lmaj promast 56.0
CCOc1ccccc1NC(=O)C(OC(=O)c1ccccc1O)c1ccccc1 (centres undefined)	none
COc1ccc(N/N=C(C)/C(=N/O)C(=O)Nc2ccccc2)cc1	none
CC1CC(C)(C)NC(=S)N1CCC(=O)N1CCc2ccccc21 (centres undefined)	none
NS(=O)(=O)c1ccc(NC(=S)NC2CC2)cc1	none
Cc1ccccc1N(CC(=O)NCc1ccc2c(c1)OCO2)C(=O)CCC(=O)Nc1ccccn1	Lmaj promast 61
O=C(NCCNCc1ccc(F)cc1)c1ccco1	Lmaj promast 53.9
CN1CCCN(C(=O)c2cc(-c3ccc(Cl)c(Cl)c3Cl)nc3ccccc23)CC1	Lmaj promast 55
CCn1c(CCCNC(=O)c2ccc(F)cc2)nc2ccccc21	none
CCCCCC(C)NC(=O)c1ccoc1C (centres undefined)	WT yeast gro inh 78
CC(Nc1c([N+](=O)[O-])c(=O)oc2ccccc12)C(Cl)c1ccccc1 (centres undefined)	Lmaj promast 56
CC(=O)N1C(=O)/C(=C2\SC(=S)N(NS(=O)(=O)c3ccc(C)cc3)C2=O)c2ccccc21	none
COc1ccc(OC)c(NC(=O)Cc2coc3ccc4ccccc4c23)c1	none
COc1ccc(C)cc1NC(=O)C(=O)NNC(=O)COc1ccc(Cl)cc1	none
CC(C)c1nnc(NC(=O)c2c(O)c3cccc4c3n(c2=O)CCC4)s1	Lmaj promast 71.7
Cc1ccccc1NC(=S)NNC(=O)c1csc2c1CCC(C)C2 (centres undefined)	none
CC(NC(=O)Cn1cc(C(F)(F)F)ccc1=O)c1ccc(F)cc1 (centres undefined)	none
Fc1ccc(C(c2ccc(F)cc2)N2CCN(C/C=C/c3ccccc3)CC2)cc1	Lmaj promast 53, WT yeast gro inh 82
O=C(NCCCN1CCOCC1)C(Sc1ccccc1)c1ccccc1 (centres undefined)	Lmaj promast 90.5
O=C(Nc1cnn(C23CC4CC(CC(C4)C2)C3)c1)c1cnn2c(C(F)(F)F)cc(-c3ccco3)nc12	Lmaj promast 82
CCCN(CC(=O)Nc1ccccc1C)C(=O)CCl	Lmaj promast 52.6
Cc1cccc(C(=O)Nc2nnc(-c3cccnc3)o2)c1	Lmaj promast 65
COc1cccc(C(=O)Nc2nnc(-c3ccc(Cl)cc3)o2)c1	none (no result: G6PDH counter, Diaphorase inh, Diaph act CS, Lmaj promast)
Cc1ccsc1C(=O)N1CCCC(C(=O)c2cc(F)ccc2F)C1 (centres undefined)	none
Cc1cccc(C)c1NC(=S)Nc1ccc(Cl)c(Cl)c1	Lmaj promast 55, WT yeast gro inh 80
Cc1ccc(C)c(NS(=O)(=O)c2cc(C(=O)N3CCc4ccccc4C3)ccc2Cl)c1	Lmaj promast 98
COc1ccc(S(=O)(=O)O/N=C2\CCCc3ccccc32)cc1	none
O=C(NCCCN1CCOCC1)c1ccco1	none
Cc1nn(Cc2ccccc2)c2c1C(c1ccncc1)C(C#N)=C(N)O2 (centres undefined)	none (no result: Lmaj promast)
COCCN1C(=O)/C(=C/c2ccc(Oc3ccc([N+](=O)[O-])cn3)c(OC)c2)SC1=Nc1ccccc1	Lmaj promast 100.3
CCOc1nc(Nc2ccc(OC)c(Cl)c2)nc(N2CCN(c3ccc(OC)cc3)CC2)n1	Lmaj promast 72
O=C1C(=O)N(CCN2CCCCC2)c2ccccc21	none
OC(COCCOc1ccc(Br)cc1)CN1CCN(Cc2ccccc2)CC1 (centres undefined)	Lmaj promast 84.8

From PubChem
